Screens: PubChem BioAssay, several laboratories
Ba/F3 V617F tox: reduced viability of JAK2V617F-dependent Ba/F3 cells, primary screen, JAK2V617F inhibitor project, cell-based, Ba/F3 EpoR-JAK2V617F, luminescence. ATP luminescence. inhibition, % at 5.6 µM. 220,000 compounds, 1.1% hits;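 active = inhibition above the campaign mean plus 3 SD over all tested compounds, cut at about 24% in these data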;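 also: cytokine-independent growth of Ba/F3 cells driven by EpoR plus mutant JAK2; 0% = DMSO-treated cells and 100% = JAK inhibitor I control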
IEC-6 tox: cytotoxicity in IEC-6 intestinal epithelial cells, primary screen, cytotoxicity control for KLF5 inhibitor project, cell-based, luminescence; inhibition, % at 5 µM; IEC-6 cytotoxicity, luminescence viability; AID 1825, 2009; 290,000 compounds, 0.78% hits;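 also: 0% = plate median of test compound wells and 100% = cytotoxic reference compound wells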
MT stabilizer: microtubule stabilizers in HeLa cells, primary screen, imaging, high-content imaging | % tubulin-high responders, % at 10 µM | 200,000 compounds, 0.83% hits | HeLa tubulin immunostaining HCS, 24 h; share of cells brighter than vehicle mean+2SD;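 active = plate Z-score above 3 for both tubulin-high and condensed-nucleus cell shares, with cell loss under 80%, at 10 µM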;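 also: anti alpha tubulin signal scored within the nucleus-defined area of each cell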
bCat nuc transl: modulators of beta-catenin nuclear translocation, primary screen, imaging, HeLa cells, immunofluorescence, high-content | nuclear translocation activity, % at 5 µM | 190,000 compounds, 0.3% hits;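 active = nuclear translocation activity above 50% at 5 µM, with a well cell count of 50 or more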;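 also: per-cell ratio of nuclear to cytoplasmic median beta-catenin stain intensity; plate controls were DMSO negative control for no effect and GSK-3 inhibitor IX positive control for full effect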
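Test system: HeLa cells, endogenous beta-catenin; Compound: single 5 µM dose plus 0.02–20 µM confirmation series; Times: compound exposure 24 h at 37°C; Signal: fluorescence imaging of beta-catenin antibody stain plus DAPI; Read-out: % activation, nuclear-to-cytoplasmic median beta-catenin signal ratio per cell.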
BaF3 parental: parental Ba/F3 cell viability inhibition, counter-screen for JAK2V617F inhibitor project, murine pro-B, CellTiter-Glo luminescence. CellTiter-Glo ATP luminescence. inhibition, % at 5.6 µM. 220,000 compounds, 1.1% hits. AID 1486, 2009;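 active = inhibition above a per-campaign cutoff, the mean inhibition of all tested compounds plus 3 SD, cut at about 27% in these data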;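 also: 0% = DMSO wells and 100% = JAK Inhibitor I control wells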
APP transl inh: inhibitors of APP translation via 5'UTR reporter, primary screen, APP 5'UTR luciferase, SH-SY5Y cells; AID 1285, 2008; 190,000 compounds, 0.82% hits; inhibition, % at 2 µM; SH-SY5Y APP 5'UTR-luciferase reporter, luminescence;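 active = inhibition above a set limit, derived from the sample mean plus 3 SD, cut at about 45% in these data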
BaF3 tox 2: parental Ba/F3 cell viability inhibition, counter-screen for JAK2V617F inhibitor project, murine pro-B, CellTiter-Glo luminescence; shares compounds with Ba/F3 V617F tox; cells kept alive by added IL-3; inhibition, % at 5.6 µM; 580 compounds, 31% hits;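 active = cell growth inhibition above the hit limit set in the earlier mutant JAK2 cell screen, cut at about 27% in these data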;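 also: plate controls were DMSO-treated cells for no effect and JAK Inhibitor I control wells for full effect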
JAK2V617F conf: viability loss in Ba/F3 EpoR-JAK2V617F cells, confirmation, JAK2V617F inhibitor project, cell-based, luminescence, triplicate | 580 compounds, 66% hits | shares compounds with Ba/F3 V617F tox | AID 1521, 2009 | inhibition, % at 5.6 µM | CellTiter-Glo luminescence;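 active = mean inhibition above the hit cutoff derived in the earlier primary screen, cut at about 25% in these data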;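 also: 0% = DMSO-treated cells and 100% = JAK inhibitor I control wells; higher means lower luminescence from reduced cell ATP and viability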
IEC-6 cytotox cf: cytotoxic compounds in IEC-6 epithelial cells, confirmation, cytotoxicity control, cell-based, luminescence; shares compounds with IEC-6 tox; IEC-6 rat intestinal epithelial viability; inhibition, % at 5 µM; 1,900 compounds, 63% hits; AID 1907, 2009;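 also: 0% = vehicle and 100% = reference cytotoxic drug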
* marks the source's active call; other numbers are inactive results; . = no result given. Most compounds without a hit are left out; they make up all but 2.2% or so of the library. Rule as the data show it, unless noted: active = inhibition above about 22%; inactive = the rest.

SMILES	Ba/F3 V617F tox	IEC-6 tox	MT stabilizer	bCat nuc transl	BaF3 parental	APP transl inh	BaF3 tox 2	JAK2V617F conf	others
Cc1nc(N2CCN(C(=O)c3ccco3)CC2)nc2c1C(=O)CCC2	.	1	.	.	.	.	.	.
COc1ccc(S(=O)(=O)/N=C2\C=C(Nc3ccc(O)cc3)C(=O)c3ccccc32)cc1	.	101*	.	.	.	.	.	.	IEC-6 cytotox cf=100*
COc1cc(/C=C/C(=O)OC2CC3CCC2(C)C3(C)C)ccc1O (centres undefined)	.	.	.	2	.	.	.	.
Cc1ccc(-c2nc(NCCCO)c3ccccc3n2)cc1	.	4	.	.	.	.	.	.
C/C(=N\N=C(N)N)c1cc(Cl)ccc1Cl	44*	31*	3	0	8	-26	-4	23	IEC-6 cytotox cf=7
Nc1nc(SCc2ccc(Cl)cc2Cl)nc2nc3c(cc12)CCCC3	-2	-3	2	.	0	-4	.	.
CC(NCC(O)COc1ccc(Br)cc1)c1ccccc1 (centres undefined)	.	6	.	.	.	.	.	.
CCCCN(C)CCNC(=O)C1CCN(S(=O)(=O)c2cccc3nsnc23)CC1	.	0	.	.	.	.	.	.
CC1c2cc3c(cc2CCN1C(=O)c1ccc(Br)cc1)OCCCO3 (centres undefined)	.	39*	.	.	.	.	.	.	IEC-6 cytotox cf=37*
COc1cccc(COc2ccc3c(C)cc(=O)oc3c2)c1	.	-2	.	.	.	.	.	.
COC(CN(C(=O)CCl)C(C(=O)NC1CCCCC1)c1ccc(C)cc1)OC (centres undefined)	91*	4	8	2	5	4	1	17
CC(C)(C)NC(=O)NC(=O)CSc1nnc(COc2ccccc2Cl)o1	2	0	1	4	2	-3	.	.
CCOC(=O)c1c(C)sc2c1N(C(=O)CCl)c1cc(Cl)ccc1S2	28*	13	5	0	11	-2	58*	99*
COC(=O)/C=C/S(=O)(=O)c1ccc(NC(C)=O)cc1	26*	27*	1	-6	19	83*	12	12	IEC-6 cytotox cf=0
O=S(=O)(c1cccs1)N1CCN(c2ccc(O)cc2)CC1	66*	24*	.	-4	-2	.	6	60*	IEC-6 cytotox cf=6
CCN1C/C(=C/c2ccc(OC)c(O)c2)C(=O)/C(=C/c2ccc(OC)c(O)c2)C1	52*	32*	55	47	-5	88*	13	98*	IEC-6 cytotox cf=42*
NC(N)=NS(=O)(=O)c1ccc(N/C=C\C(=O)c2ccncc2)cc1	-1	-4	3	-1	7	12	.	.
Cc1cccc(-c2nnc3sc(-c4ccccc4)nn23)c1	-3	-12	4	-5	-1	1	.	.
CC(=O)OCC1O[C@@H](O[C@@H]2C[C@H]3C(C)(C)[C@H](OC(C)=O)CC[C@]3(C)[C@H]3CC[C@]45C[C@]4(CC[C@H]5[C@@H](C)C[C@@H](O)[C@H](O)C(C)(C)O)[C@@]32C)[C@H](O)[C@@H](O)[C@@H]1O (some centres undefined)	0	4	10	.	-2	-5	.	.
CN1CCN(Cc2cccc3ncccc23)CC1CCO (centres undefined)	.	-7	.	.	.	.	.	.
COc1ccc2c(c1)c(C(=O)N/N=C/c1ccc(Br)cc1)c(C)n2C	6	2	.	3	0	.	.	.
Cc1ccc(S(=O)(=O)N(C)/N=C2/C(=O)N(CC(=O)O)c3ccccc32)cc1	.	4	.	.	.	.	.	.
Cc1cc2c(cc(C(=O)OCC(=O)NCc3cccs3)n2C(C)C)o1	37*	77*	30*	65*	18	75*	41*	90*	IEC-6 cytotox cf=55*
COc1ccc(S(=O)(=O)Nc2ccccc2C(F)(F)F)cc1	-3	2	3	1	2	-26	.	.
O=c1c2ccccc2ncn1Cc1ccc(Cl)c(Cl)c1	.	4	.	.	.	.	.	.
